Calls of active or inactive are those of the source.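 How the source made its calls: active means inhibition of 30% or more at any tested concentration; inactive means the rest.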

Broadly, the IC50 is the midpoint of a concentration-inhibition curve.

The target in one assay is M18 aspartyl aminopeptidase (Plasmodium falciparum 3D7). The assay is described as follows: PfM18AAP inhibitors, dose response, biochemical, QFRET fluorogenic substrate (AID 588678). As to conditions: recombinant PFM18AAP, H-Glu-NHMec fluorogenic substrate cleavage. A digest of the protocol: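 Assay system: purified recombinant Plasmodium falciparum M18 aspartyl aminopeptidase (rPFM18AAP); reagent: H-Glu-NHMec peptide substrate (fluorogenic), 0.1 mM final; compound dosing: 10-point twofold compound dilution series; schedule: enzyme reaction with compounds, 90 min at room temperature; measured by: NHMec fluorescence at 370 nm excitation, 460 nm emission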
In the case of `Cc1nc(NCCc2ccc(O)c(O)c2)c2c3c(sc2n1)CCC3`, the IC50 was 13.9 µM.
For `Cc1ccc(-c2nc(-c3ccc(O)c(O)c3)cs2)cc1`, the concentration for half-maximal inhibition (IC50) is 9.45 µM.
On the same count and under the same terms, the figure for `Oc1ccc(CCNC2CCN(Cc3ccccc3)CC2)cc1O` is 26.6 µM.
On the same count and under the same terms, as for `O=c1cc(CN2CCN(Cc3ccccc3)CC2)c2ccc(O)c(O)c2o1`, the figure is 49.1 µM; as for `CN(CCc1ccc(O)c(O)c1)c1ccncc1`, 8.38 µM.
On the same count and under the same terms, the figure for `Oc1ccc(CCNc2c3c(nc4ccccc24)CCCC3)cc1O` is 10.2 µM; for `CN(CCc1ccc(O)c(O)c1)c1ccnc2ccccc12` it is 4.85 µM; for `Oc1ccc(CCNc2cncc3ccccc23)cc1O` it is 11.4 µM.
Consider `O=c1ccc2cc(O)c(O)cc2o1`, for which the IC50 is 44.2 µM.
In the case of `Oc1ccc(CCNC(c2ccccc2)c2ccccc2)cc1O`, the IC50 was 10.5 µM.
As to `Oc1ccc(CCN2CCc3ccccc3C2)cc1O`, the IC50 is 22.3 µM.
On the same count and under the same terms, the figure for `Oc1ccc(CCNc2ccc3ccccc3c2)cc1O` is 11.6 µM; for `Cc1c(-c2ccccc2)[nH]c(-c2ccc(O)c(O)c2)[n+]1O` it is 17 µM.
Turning to `Oc1ccc(CCNc2cccc3ccccc23)cc1O`, the IC50 was 5.4 µM.
In the case of `CCOc1cccc(-c2nc(-c3ccc(O)c(O)c3)cs2)c1`, the IC50 was 9.57 µM.
For `Oc1ccc(CCCNc2c3ccccc3nc3ccccc23)cc1O`, the IC50 was 27.9 µM.
On to `Nc1cc(C(=O)c2ccccc2)ccc1O`, for which the half-maximal inhibitory concentration (IC50) was 51.4 µM.
Regarding `Oc1ccc(-c2csc(Cc3cc4ccccc4[nH]3)n2)cc1O`, the IC50 is 12.6 µM.
Consider `CC(C)(C)C(=O)OCc1nc(-c2ccc(O)c(O)c2)cs1`, for which the IC50 is 13.1 µM.
On to `O=C1OCCN1CCc1nc(-c2ccc(O)c(O)c2)cs1`, for which the IC50 was 8.07 µM.
On to `O=S1(=O)c2ccccc2-c2cc(-c3nc(-c4ccc(O)c(O)c4)[nH]c3-c3ccccc3)ccc21`, for which the IC50 is 16.9 µM.
Take `COc1ccc2c(c1)C(=O)C(N)CC2` (stereo not drawn): the IC50 is 74.5 µM.
`CCC(C)c1ccc(N)c(O)c1` (stereo not drawn): the IC50 is 19.5 µM.

The assay is the same for the next values; noted with them: recombinant PFM18AAP, H-Glu-NHMec fluorogenic substrate cleavage; at 50 µM (top of the series).
Turning to `O=C(O)CCCNc1c2ccccc2nc2ccccc12`, the inhibition result was “inactive”.
As to `O=C1c2ccc3c4c(ccc(c24)C(=O)N1O)CC3`, the inhibition result was “inactive”.
For `O=C(O)CCCCNc1c2ccccc2nc2ccccc12`, the inhibition entry is “inactive”.

Still in this assay, the particulars now being: recombinant PFM18AAP, H-Glu-NHMec fluorogenic substrate cleavage; at 100 µM (top of the series).
For `COc1ccc(CCN(C)c2ccncc2)cc1OC`, the inhibition result is “inactive”.
In the case of `COc1ccc(CCNC2CCN(Cc3ccccc3)CC2)cc1OC`, the inhibition result is “inactive”.
Take `COc1cccc(-c2nc(-c3ccc(OC)c(OC)c3)cs2)c1`: the inhibition result was “inactive”.
`COc1ccc(CCN(C)CCc2ccccc2)cc1OC`: the inhibition entry is “inactive”.
The same measure, in the same setting: as for `NCc1cc2c3c(c(=O)oc2c(O)c1O)CCC3`, the entry is “inactive”.
As for `COc1ccc(-c2csc(-c3ccccc3)n2)cc1OC`, the inhibition entry is “inactive”.
As for `COc1ccc(CCNc2cccc3ccccc23)cc1OC`, the inhibition entry was “inactive”.
Turning to `CCC(C)C(=O)Nc1ccccc1N` (stereo not drawn), the inhibition result is “inactive”.
`COc1ccc(CCNc2c3c(nc4ccccc24)CCCC3)cc1OC`: the inhibition result was “inactive”.
Still for that read-out and setting: the entry for `COc1ccc(CCN2CCN(C)CC2)cc1OC` is “inactive”.
Still for that read-out and setting: as for `COc1ccc(-c2nc(-c3ccccc3)c(-c3ccccc3)[nH]2)cc1OC`, the entry is “inactive”.
For `O=c1cc(CO)oc(CN2CCCCC2)c1O`, the inhibition result is “inactive”.
Same read-out and setting: as for `O=c1ccn(CCNc2c3ccccc3nc3ccccc23)cc1OCc1ccccc1`, the entry is “inactive”.
Regarding `COc1ccc(CCN2CCc3ccccc3C2)cc1OC`, the inhibition result was “inactive”.
`Oc1ccc(CNc2c3ccccc3nc3ccccc23)cc1O`: the inhibition result is “inactive”.
On to `Cc1c(O)c(=O)ccn1CCNc1c2ccccc2nc2ccccc12`, for which the inhibition entry is “inactive”.
Take `COc1ccc(CCNc2c3ccccc3nc3ccccc23)cc1OC`: the inhibition entry is “inactive”.
The same measure, in the same setting: as for `COc1ccc(CCNc2ccnc3ccccc23)cc1OC`, the entry is “inactive”.
As for `Cc1c(OCc2ccccc2)c(=O)ccn1CCNc1c2ccccc2nc2ccccc12`, the inhibition result was “inactive”.
Regarding `COc1ccc(CCNc2ccncc2)cc1OC`, the inhibition entry is “inactive”.
The same measure, in the same setting: as for `COc1ccc(CCNC2CCN(C)CC2)cc1OC`, the entry is “inactive”; as for `COc1ccc(CCN(C)c2c3ccccc3nc3ccccc23)cc1OC`, “inactive”; as for `COc1ccc(CCN(C)c2ccnc3ccccc23)cc1OC`, “inactive”.
Consider `COc1ccc(CCC(=O)O)cc1OC`, for which the inhibition result was “inactive”.
For the compound `O=C(c1ccco1)N1CCN(Cc2cc(=O)c(O)co2)CC1`, the inhibition entry is “inactive”.
Still for that read-out and setting: as for `COc1ccc(-c2csc(-c3ccccc3OC)n2)cc1OC`, the entry is “inactive”; as for `COc1ccc(CCNc2c3ccccc3nc3ccccc23)cc1`, “inactive”; as for `NCCNc1c2ccccc2nc2ccccc12`, “inactive”.
For `O=C(c1ccco1)N1CCN(Cc2cc(=O)c(O)c[nH]2)CC1`, the inhibition result was “inactive”.
The same measure, in the same setting: as for `COc1ccc(CC(=O)O)cc1OC`, the entry is “inactive”; as for `COc1ccc(CCNc2cncc3ccccc23)cc1OC`, “inactive”; as for `COc1ccc(CNc2c3ccccc3nc3ccccc23)cc1OC`, “inactive”.
As to `CCC(C)C(=O)Nc1ccccc1O` (stereo not drawn), the inhibition entry was “inactive”.
Consider `Oc1ccc(CCNc2c3ccccc3nc3ccccc23)cc1`, for which the inhibition result is “inactive”.
On the same count and under the same terms, the entry for `COc1cccc(CCNc2c3ccccc3nc3ccccc23)c1` is “inactive”; for `COc1ccc(CCNc2ccc3ccccc3c2)cc1OC` it is “inactive”; for `COc1ccc(CCCNc2c3ccccc3nc3ccccc23)cc1OC` it is “inactive”.
